*1 amine or outer side, *2 acyl side, *3 side chain or, on linkers, in order; H or OH if unused. Where a SMILES comes first, the peptide text is derived from it. Side-chain parts run from the residue outwards. The star is where a group is joined. 3Abz = Nc1cccc(C(=O)O)c1; X4 = CC(=O)c1cccc(N*)c1; Boc = CC(C)(C)OC(=O)*; X7 = Clc1cccc(N*)c1Cl; CO = O=C([*:1])[*:2]; NHPh = c1ccc(N*)cc1
Legend:
Cavia porcellus [1] = species: Cavia porcellus; experiment: The compound was tested for effective concentration for amylase release in guinea pig pancreatic Acini; type: functional
How it was run: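 Amylase release from guinea pig pancreatic acini. […] Each determination was run in duplicate with <5% sample variability. Means ±SE are given where there were three or more determinations.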

[2] = Selectivity ratio of IC50 measured in guinea pig cortex to that of IC50 for guinea pig pancreas; details: Cavia porcellus
Cavia porcellus [3] = species: Cavia porcellus; experiment: Percentage response in phosphoinositide hydrolysis relative to maximal response elicited by CCK-8 in guinea pig pancreatic acini; type: functional
How it was run: (§1)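 Guinea pig pancreatic acini, phosphoinositide hydrolysis. […] Efficacy is expressed as % of the maximal response elicited by CCK-8. Each determination was run in duplicate with <5% sample variability. Means ±SE are given for three or more determinations.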

[4] = target: T1, Cholecystokinin receptor type A (Cavia porcellus, UniProt Q63931); experiment: Binding affinity towards cholecystokinin type A receptor in guinea pig pancreas by using [125I]BH-CCK-8 as radioligand; type: tissue-based
T1 sequence (Q63931 whole entry): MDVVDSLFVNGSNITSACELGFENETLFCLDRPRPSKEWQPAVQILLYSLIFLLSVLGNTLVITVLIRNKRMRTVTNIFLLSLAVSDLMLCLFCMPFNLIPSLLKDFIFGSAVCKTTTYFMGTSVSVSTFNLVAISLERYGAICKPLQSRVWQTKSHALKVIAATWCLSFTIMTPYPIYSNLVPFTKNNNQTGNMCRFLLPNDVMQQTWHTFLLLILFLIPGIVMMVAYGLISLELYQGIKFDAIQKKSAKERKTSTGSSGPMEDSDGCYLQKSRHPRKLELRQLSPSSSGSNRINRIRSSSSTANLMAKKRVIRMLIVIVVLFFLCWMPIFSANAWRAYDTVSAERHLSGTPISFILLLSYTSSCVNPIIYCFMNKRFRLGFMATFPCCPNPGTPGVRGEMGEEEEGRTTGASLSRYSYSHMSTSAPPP
How it was run: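 Radioligand displacement of [125I]Bolton-Hunter CCK-8, guinea pig pancreas (CCK-A) or cortex (CCK-B) membranes. […] Each determination was run in duplicate with <5% sample variability. Means ±SE are given where there were three or more determinations.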

[5] = target: Gastrin/cholecystokinin type B receptor (Cavia porcellus); experiment: Binding affinity towards cholecystokinin type B receptor in guinea pig cortex by using [125I]BH-CCK-8 as radioligand
Cavia porcellus [6] = species: Cavia porcellus; experiment: Effective concentration for hydrolysis of phosphoinositide in guinea pig pancreatic Acini; type: functional; how it was run: as §1

SMILES | EC50 (Cavia porcellus [1]) [nM] | Selectivity [2] | Max response (Cavia porcellus [3]) [%] | IC50 [4] [nM] | IC50 [5] [nM] | EC50 (Cavia porcellus [6]) [nM]
COC(=O)c1cccc(NC(=O)NCCCC[C@H](NC(=O)[C@H](Cc2c[nH]c3ccccc23)NC(=O)OC(C)(C)C)C(=O)N[C@@H](CC(=O)O)C(=O)N[C@@H](Cc2ccccc2)C(N)=O)c1 (Boc-WK([CO-3Abz-OMe])DF-NH2) | 2.7 | 54 | 88 | 26 |  | 
CC(C)(C)OC(=O)N[C@@H](Cc1c[nH]c2ccccc12)C(=O)N[C@@H](CCCCNC(=O)Nc1ccccc1)C(=O)N[C@@H](CC(=O)O)C(=O)N[C@@H](Cc1ccccc1)C(N)=O (Boc-WK([CO-NHPh])DF-NH2) |  | 42 | 96 |  | 1100 | 53
CC(=O)c1cccc(NC(=O)NCCCC[C@H](NC(=O)[C@H](Cc2c[nH]c3ccccc23)NC(=O)OC(C)(C)C)C(=O)N[C@@H](CC(=O)O)C(=O)N[C@@H](Cc2ccccc2)C(N)=O)c1 (Boc-WK([CO-X4])DF-NH2) | 5.2 |  | 95 | 19 |  | 
CC(C)(C)OC(=O)N[C@@H](Cc1c[nH]c2ccccc12)C(=O)N[C@@H](CCCCNC(=O)Nc1cccc(Cl)c1Cl)C(=O)N[C@@H](CC(=O)O)C(=O)N[C@@H](Cc1ccccc1)C(N)=O (Boc-WK([CO-X7])DF-NH2) |  | 670 |  | 4.5 |  | 

Reference: ChEMBL document CHEMBL1125209, “Boc-CCK-4 derivatives containing side-chain ureas as potent and selective CCK-a receptor agonists” (J Med Chem, 1991)
